# Results as given in PMC3475257 (The FASEB Journal, 2012).
# Tested on: fully infectious HXB2 HIV‐1
# Assay: HXB2 virus infectivity assay
# Format: cell-based
# Settings: up to 1 μM, TZM‐bl cells
# Outline: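 TZM-bl reporter cells were seeded at 2×10^4 cells/well in 10% serum DMEM and left to adhere 18-24 h at 37°C. Medium was then swapped for serum-free DMEM containing 40 μg/ml DEAE-dextran. Test compound was added, followed by concentrated HXB2 stock diluted in the same medium. Infection ran 18 h at 37°C, with a luciferase (Steady-Glo) read-out.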
compound,measurement,value
"CCCCCCCCCCCCCCC[C@@H](O)[C@@H](N)CO [sphinganine, D‐erythrodihydrosphingosine]",Effect of sphinganine alone on viral infectivity,did not affect viral infectivity
